Assay results taken from ChEMBL document CHEMBL4138126, “Synthesis, antiproliferative, anti-tubulin activity, and docking study of new 1,2,4-triazoles as potential combretastatin analogues” (Eur J Med Chem, 2017).

Experiments:
[1] = system: RPMI-8226; test: Growth inhibition of human RPMI8226 cells assessed as cell growth at 10 uM after 48 hrs by sulforhodamine B assay; format: functional; conditions: RPMI-8226, 48 h, read-out: Activity
How it was run: (§1)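 NCI 60-cell-line panel screen (nine cancer types). Compounds added at single concentration 10^-5 M, cultures incubated 48 h; growth inhibition percentages reported.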

[2] = system: MDA-MB-468; test: Growth inhibition of human MDA-MB-468 cells assessed as cell growth at 10 uM after 48 hrs by sulforhodamine B assay; format: functional; conditions: MDA-MB-468, 48 h, read-out: Activity; how it was run: as §1
[3] = system: SNB-19; test: Growth inhibition of human SNB19 cells assessed as cell growth at 10 uM after 48 hrs by sulforhodamine B assay; format: functional; conditions: SNB-19, 48 h, read-out: Activity
How it was run: (§2)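 NCI 60-cell-line panel from nine tumour types (leukaemia, lung, colon, CNS, melanoma, ovarian, renal, prostate, breast). Each compound was added at one single concentration, and cultures were incubated for 48 h. Results are reported as percent growth inhibition.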

[4] = system: SK-MEL-28; test: Growth inhibition of human SK-MEL-28 cells assessed as cell growth at 10 uM after 48 hrs by sulforhodamine B assay; format: functional; conditions: SK-MEL-28, 48 h, read-out: Activity; how it was run: as §1
[5] = system: LOX IMVI; test: Growth inhibition of human LOXIMVI cells assessed as cell growth at 10 uM after 48 hrs by sulforhodamine B assay; format: functional; conditions: read-out: Activity; how it was run: as §1
[6] = system: NCI-H226; test: Growth inhibition of human NCI-H226 cells assessed as cell growth at 10 uM after 48 hrs by sulforhodamine B assay; format: functional; conditions: NCI-H226, 48 h, read-out: Activity; how it was run: as §1
[7] = system: MOLT-4; test: Growth inhibition of human MOLT4 cells assessed as cell growth at 10 uM after 48 hrs by sulforhodamine B assay; format: functional; conditions: MOLT-4, 48 h, read-out: Activity; how it was run: as §1
[8] = system: EKVX; test: Growth inhibition of human EKVX cells assessed as cell growth at 10 uM after 48 hrs by sulforhodamine B assay; format: functional; conditions: read-out: Activity; how it was run: as §1
[9] = system: OVCAR-3; test: Growth inhibition of human OVCAR3 cells assessed as cell growth at 10 uM after 48 hrs by sulforhodamine B assay; format: functional; conditions: OVCAR-3, 48 h, read-out: Activity; how it was run: as §1
[10] = system: SK-MEL-5; test: Growth inhibition of human SK-MEL-5 cells assessed as cell growth at 10 uM after 48 hrs by sulforhodamine B assay; format: functional; conditions: SK-MEL-5, 48 h, read-out: Activity; how it was run: as §1
[11] = system: U-251; test: Growth inhibition of human U251 cells assessed as cell growth at 10 uM after 48 hrs by sulforhodamine B assay; format: functional; conditions: U-251, 48 h, read-out: Activity; how it was run: as §2
[12] = system: Malme-3M; test: Growth inhibition of human MALME-3M cells assessed as cell growth at 10 uM after 48 hrs by sulforhodamine B assay; format: functional; conditions: read-out: Activity; how it was run: as §1
[13] = system: HCT-15; test: Growth inhibition of human HCT15 cells assessed as cell growth at 10 uM after 48 hrs by sulforhodamine B assay; format: functional; conditions: HCT-15, 48 h, read-out: Activity; how it was run: as §1
[14] = system: SF-268; test: Growth inhibition of human SF268 cells assessed as cell growth at 10 uM after 48 hrs by sulforhodamine B assay; format: functional; conditions: SF-268, 48 h, read-out: Activity; how it was run: as §1
[15] = system: KM12; test: Growth inhibition of human KM12 cells assessed as cell growth at 10 uM after 48 hrs by sulforhodamine B assay; format: functional; conditions: KM12, 48 h, read-out: Activity; how it was run: as §1
[16] = system: HepG2; test: Inhibition of beta tubulin polymerisation in human HepG2 cells incubated for 2 hrs using TMB substrate by ELISA relative to untreated control; format: cell-based; set-up: concentration or dose not given beside the values; conditions: dose or concentration not given here
[17] = system: HL-60; test: Cytotoxicity in human HL60 cells assessed as reduction in cell viability incubated for 48 hrs by MTT assay; format: functional, cell-based; conditions: HL-60, 48 h
How it was run: (§3)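 HepG2 and HL60 (ATCC) grown in DMEM with 10% FBS, 2 mM L-glutamine, penicillin/streptomycin, amphotericin B at 37 °C, 5% CO2. Samples dissolved in DMSO, diluted thousandfold in assay. Cells seeded in serum-free medium, treated with serial concentrations 48 h; MTT 4 h, formazan dissolved in acidified isopropanol, A570. Triplicates averaged; viability relative to untreated/vehicle control.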

[18] = Inhibition of beta tubulin polymerisation in human HepG2 cells incubated for 2 hrs using TMB substrate by ELISA; format: cell-based; conditions: HepG2, 2 h
[19] = system: HepG2; test: Cytotoxicity in human HepG2 cells assessed as reduction in cell viability incubated for 48 hrs by MTT assay; format: functional, cell-based; conditions: HepG2, 48 h; how it was run: as §3
[20] = system: UACC-257; test: Growth inhibition of human UACC257 cells assessed as cell growth at 10 uM after 48 hrs by sulforhodamine B assay; format: functional; conditions: UACC-257, 48 h, read-out: Activity; how it was run: as §2
[21] = system: UACC-62; test: Growth inhibition of human UACC62 cells assessed as cell growth at 10 uM after 48 hrs by sulforhodamine B assay; format: functional; conditions: UACC-62, 48 h, read-out: Activity; how it was run: as §2
[22] = system: RXF 393; test: Growth inhibition of human RXF393 cells assessed as cell growth at 10 uM after 48 hrs by sulforhodamine B assay; format: functional; conditions: RXF 393, 48 h, read-out: Activity; how it was run: as §1
[23] = system: ACHN; test: Growth inhibition of human ACHN cells assessed as cell growth at 10 uM after 48 hrs by sulforhodamine B assay; format: functional; conditions: read-out: Activity; how it was run: as §1
[24] = system: NCI-H322M; test: Growth inhibition of human NCI-H322M cells assessed as cell growth at 10 uM after 48 hrs by sulforhodamine B assay; format: functional; conditions: read-out: Activity; how it was run: as §1
[25] = system: HCC 2998; test: Growth inhibition of human HCC2998 cells assessed as cell growth at 10 uM after 48 hrs by sulforhodamine B assay; format: functional; conditions: HCC 2998, 48 h, read-out: Activity; how it was run: as §1
[26] = system: DU-145; test: Growth inhibition of human DU145 cells assessed as cell growth at 10 uM after 48 hrs by sulforhodamine B assay; format: functional; conditions: DU-145, 48 h, read-out: Activity; how it was run: as §1
[27] = system: K562; test: Growth inhibition of human K562 cells assessed as cell growth at 10 uM after 48 hrs by sulforhodamine B assay; format: functional; conditions: K562, 48 h, read-out: Activity; how it was run: as §1
[28] = system: HT-29; test: Growth inhibition of human HT-29 cells assessed as cell growth at 10 uM after 48 hrs by sulforhodamine B assay; format: functional; conditions: HT-29, 48 h, read-out: Activity; how it was run: as §1
[29] = system: SN12C; test: Growth inhibition of human SN12C cells assessed as cell growth at 10 uM after 48 hrs by sulforhodamine B assay; format: functional; conditions: read-out: Activity; how it was run: as §2
[30] = system: CAKI-1; test: Growth inhibition of human CAKI-1 cells assessed as cell growth at 10 uM after 48 hrs by sulforhodamine B assay; format: functional; conditions: CAKI-1, 48 h, read-out: Activity; how it was run: as §1
[31] = system: CCRF-CEM; test: Growth inhibition of human CCRF-CEM cells assessed as cell growth at 10 uM after 48 hrs by sulforhodamine B assay; format: functional; conditions: read-out: Activity; how it was run: as §1
[32] = system: HepG2; test: Induction of cell cycle arrest in human HepG2 cells assessed as accumulation at G2 phase at cytotoxic IC50 by propidium iodide staining based flow cytometry (reference value: 7.2%); format: functional
[33] = system: HepG2; test: Induction of apoptosis in human HepG2 cells assessed as necrotic cells level at 1.41 uM by Annexin V and propidium iodide staining based flow cytometry; format: functional

Row | Compound | growth at 10 µM [1] [%] | growth at 10 µM [2] [%] | growth at 10 µM [3] [%] | growth at 10 µM [4] [%] | growth at 10 µM [5] [%] | growth at 10 µM [6] [%] | growth at 10 µM [7] [%] | growth at 10 µM [8] [%] | growth at 10 µM [9] [%] | growth at 10 µM [10] [%] | growth at 10 µM [11] [%] | growth at 10 µM [12] [%] | growth at 10 µM [13] [%] | growth at 10 µM [14] [%] | growth at 10 µM [15] [%] | inhibition [16] [%] | IC50 [17] [µM] | IC50 [18] [µM] | IC50 [19] [µM] | growth at 10 µM [20] [%] | other results
1 | COc1cccc(-n2nc(C(=O)Nc3ccccc3)nc2-c2cc(OC)c(OC)c(OC)c2)c1 | 108 | 84.5 | 102 | 96.6 | 102 | 96.9 | 105 | 91.2 | 99.9 | 93.8 | 93.6 | 95.9 | 88 | 88.6 | 96.6 | 62.3 | > 100 | 6.5 | 6.53 | 103 | growth at 10 µM [21]: 95.3%; growth at 10 µM [22]: 97.9%; growth at 10 µM [23]: 93.8%; growth at 10 µM [24]: 81.1%; growth at 10 µM [25]: 87.3%; growth at 10 µM [26]: 104%; growth at 10 µM [27]: 121%; growth at 10 µM [28]: 79.9%; growth at 10 µM [29]: 100%; growth at 10 µM [30]: 73.6%; growth at 10 µM [31]: 105%
2 | CCOc1ccc(-n2nc(C(=O)NCc3ccccc3OC)nc2-c2cc(OC)c(OC)c(OC)c2)cc1 | 26.9 | 72.4 | 45.2 | 36.6 | 36.3 | 62.5 | 0.38 | 41.3 | 49.4 | -1.22 | 42.5 | 87.5 | 29 | 54.1 | 33.8 | 85.6 | 0.6 | 0.6 | 0.62 | 62.7 | growth at 10 µM [21]: 37%; growth at 10 µM [22]: 43.5%; growth at 10 µM [23]: 19.6%; growth at 10 µM [24]: 52.4%; growth at 10 µM [25]: 57.5%; growth at 10 µM [26]: 65.2%; growth at 10 µM [27]: 22.1%; growth at 10 µM [28]: 40.6%; growth at 10 µM [29]: 39.7%; growth at 10 µM [30]: 25.9%; growth at 10 µM [31]: 39.7%
3 | CCOc1ccc(-n2nc(C(=O)NCc3cc(F)cc(F)c3)nc2-c2cc(OC)c(OC)c(OC)c2)cc1 | 47 | 73.6 | 62.3 | 65.3 | 66.6 | 65.2 | 45.1 | 62.8 | 71.2 | 50.1 | 74.3 | 90.1 | 61 | 65.5 | 65.8 | 71.8 | 0.95 | 1.4 | 1.41 | 50.5 | Activity [32]: 21.6%; Activity [33]: 3%; growth at 10 µM [21]: 57.9%; growth at 10 µM [22]: 68.6%; growth at 10 µM [23]: 54.4%; growth at 10 µM [24]: 61.5%; growth at 10 µM [25]: 84%; growth at 10 µM [26]: 86.9%; growth at 10 µM [27]: 62%; growth at 10 µM [28]: 61.7%; growth at 10 µM [29]: 67.8%; growth at 10 µM [30]: 44.4%; growth at 10 µM [31]: 85.6%
